The source made the active and inactive calls. The calls are words filed in the database; no cut-off is given here.
How the values were obtained:
U-87 MG [1] = experiment: Antiproliferative activity against human U-87 MG cells incubated for 72 to 120 hrs by MTT assay; assay type: functional, cell-based; settings: U-87MG ATCC, time 72-120 hrs
In short: (§1)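 HT-29, U-87MG or MKN-45 in RPMI with 10% FBS and L-glutamine. Seeded in sextuplicate at 1.5×10^3 cells/well; compounds at 10–100 μM added after 24 h and left 72, 96 or 120 h; 0.5% DMSO control. MTT absorbance read; viability as treated/control ×100. Mean ± SD of two independent experiments in triplicate.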

MKN-45 = experiment: Antiproliferative activity against human MKN-45 cells at 10 to 100 uM incubated for 72 to 120 hrs by MTT assay; assay type: functional, cell-based; settings: dose 10-100 µM, time 72-120 hrs; in short: as §1
HT-29 = experiment: Antiproliferative activity against human HT-29 cells at 10 to 100 uM incubated for 72 to 120 hrs by MTT assay; assay type: functional, cell-based; settings: dose 10-100 µM, time 72-120 hrs; in short: as §1
OCI-AML-3 = experiment: Antiproliferative activity against human OCI-AML-3 cells at 100 uM incubated for 48 hrs by WST-1 assay; assay type: functional, cell-based
In short: (§2)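 Leukemia/lymphoma lines plated in triplicate at 5×10^3 cells/well. Exposed to increasing compound concentrations (maximum 100 μM) for 48 h at 37 °C, 5% CO2. WST-1 reagent then added for 1 h. IC50 obtained by nonlinear regression of dose–response curves.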

[2] = Antiproliferative activity against human IMS-M2 cells at 100 uM incubated for 48 hrs by WST-1 assay; assay type: functional, cell-based; in short: as §2
OCI-AML2 = experiment: Antiproliferative activity against human OCI-AML2 cells at 100 uM incubated for 48 hrs by WST-1 assay; assay type: functional, cell-based; in short: as §2
MV4-11 = experiment: Antiproliferative activity against human MV4-11 cells at 100 uM incubated for 48 hrs by WST-1 assay; assay type: functional, cell-based; in short: as §2
Kasumi 1 = experiment: Antiproliferative activity against human Kasumi 1 cells at 100 uM incubated for 48 hrs by WST-1 assay; assay type: functional, cell-based; in short: as §2
U-937 = experiment: Antiproliferative activity against human U-937 cells at 100 uM incubated for 48 hrs by WST-1 assay; assay type: functional, cell-based; in short: as §2
NB-4 = experiment: Antiproliferative activity against human NB-4 cells at 100 uM incubated for 48 hrs by WST-1 assay; assay type: functional, cell-based; in short: as §2
HL-60 = experiment: Antiproliferative activity against human HL-60 cells at 100 uM incubated for 48 hrs by WST-1 assay; assay type: functional, cell-based; in short: as §2
KARPAS-299 = experiment: Antiproliferative activity against human KARPAS-299 cells at 100 uM incubated for 48 hrs by WST-1 assay; assay type: functional, cell-based; in short: as §2
U-87 MG [3] = experiment: Induction of DNA damage in human U-87MG cells assessed as increase in gamma H2AX phosphorylation at ser139 at 20 uM by Western blot analysis; assay type: functional, cell-based; settings: U-87MG ATCC
U-87 MG [4] = experiment: Antagonist cytotoxicity against human U-87MG cells assessed as reduction in cell viability at 20 uM after 24 hrs in presence of doxorubicin by MTT assay; assay type: functional, cell-based; settings: U-87MG ATCC
In short: (§3)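 U-87MG in RPMI with 10% FBS. Treated 24 h with doxorubicin alone, test compound alone, or both at a fixed doxorubicin:compound ratio of 1:20. Viability read by MTT absorbance and expressed as treated/control ×100. Mean ± SD of two independent experiments, each in triplicate.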

U-87 MG [5] = experiment: Induction of cell cycle arrest in human U-87MG cells assessed as accumulation of cells at G2/M phase at 10 uM after 24 hrs by propidium iodide staining based flow cytometry analysis; assay type: functional; settings: U-87MG ATCC
In short: (§4)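 U-87MG treated 24 h with 10 μM compound, alone or with 0.5 μM doxorubicin. Cell-cycle phases and Sub-G1 fraction scored; three independent experiments.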

U-87 MG [6] = experiment: Synergistic cytotoxicity against human U-87MG cells assessed as combinantion index at ED50 after 24 hrs in presence of doxorubicin by MTT assay; assay type: functional, U-87MG ATCC
In short: (§5)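 Doxorubicin combined with inhibitor at a fixed 1:20 concentration ratio, 24 h exposure, U-87MG viability read by MTT. Combination index calculated with the CI equation and plotted against fractional growth inhibition. CI <0.9 is scored as synergism, 0.9–1.1 as additivity, >1.1 as antagonism. Mean of two independent experiments in triplicate.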

U-87 MG [7] = experiment: Synergistic cytotoxicity against human U-87MG cells assessed as combinantion index at ED75 after 24 hrs in presence of doxorubicin by MTT assay; assay type: functional, U-87MG ATCC; in short: as §5
U-87 MG [8] = experiment: Synergistic cytotoxicity against human U-87MG cells assessed as combinantion index at ED90 after 24 hrs in presence of doxorubicin by MTT assay; assay type: functional, U-87MG ATCC; in short: as §5
Homo sapiens [9] = species on record: Homo sapiens; experiment: Inhibition of recombinant human NO66 expressed in Escherichia coli BL21 (DE3) using RPL8 N205PVEHPFGGGNHQHIGKPST224 as substrate at 100 uM preincubated for 15 mins followed by substrate addition and measured after 30 to 60 mins by RapidFire Mass spectrometry assay; settings: time 45-75 min
In short: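 NO66 (E. coli BL21(DE3)-R3-pRARE2, TEV-cleaved) at 375 nM in 50 mM MES pH 7.0, 150 mM NaCl. Preincubated 15 min with compound. […] Formic-acid quench, RapidFire SPE-MS % hydroxylation.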

Homo sapiens [10] = species on record: Homo sapiens; experiment: Inhibition of recombinant human MINA53 expressed in Escherichia coli BL21 (DE3) using RPL27A G31RGNAGGLHHHRINFDKYHP49 as substrate at 100 uM preincubated for 15 mins followed by substrate addition and measured after 30 to 60 mins by RapidFire Mass spectrometry assay; settings: time 45-75 min
HeLa [11] = experiment: Antiproliferative activity against human HeLa cells at 10 to 100 uM incubated for 72 to 120 hrs by MTT assay; assay type: functional, cell-based; settings: dose 10-100 µM, time 72-120 hrs
In short: (§6)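 HEK293T or HeLa grown in DMEM with 10% FBS, mycoplasma-tested and STR-authenticated. Compounds added 24 h after seeding at 10–100 μM for 72–120 h; 0.5% DMSO as control. Viability by MTT colorimetric assay, expressed as treated/control ×100.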

HEK-293T = experiment: Antiproliferative activity against human HEK293T cells at 10 to 100 uM incubated for 72 to 120 hrs by MTT assay; assay type: functional, cell-based; settings: dose 10-100 µM, time 72-120 hrs; in short: as §6
HEK293T [12] = experiment: Binding affinity to MINA53 in HEK293T cells assessed as substrate trapping using RPL27A as substrate at 100 uM after 18 hrs by immunoprecipitation analysis; assay type: cell-based; settings: Homo sapiens
In short: (§7)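 HEK293T transiently expressing HA-MINA53, HA-NO66 or empty vector. Treated with 100 μM compound or 0.5% DMSO for 18 h. Cells lysed 1 h at 4 °C in JIES buffer; anti-HA agarose IP overnight, washed, eluted with HA peptide. Blots probed for RPL27A (MINA53) or RPL8 (NO66).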

HeLa [13] = experiment: Binding affinity to MINA53 in HeLa cells assessed as substrate trapping using RPL27A as substrate at 100 uM after 18 hrs by immunoprecipitation analysis; assay type: cell-based; settings: Homo sapiens
U-87 MG [14] = experiment: Binding affinity to MINA53 in U-87MG cells assessed as substrate trapping using RPL27A as substrate at 100 uM after 18 hrs by immunoprecipitation analysis; assay type: cell-based; settings: Homo sapiens
HEK293T [15] = experiment: Binding affinity to NO66 in HEK293T cells assessed as substrate trapping using RPL8 as substrate at 100 uM after 18 hrs by immunoprecipitation analysis; assay type: cell-based; settings: Homo sapiens; in short: as §7
U-87 MG [16] = experiment: Inhibition of KDM5 in human U-87MG cells assessed as increase in H3K4me3 level after 48 hrs by immunofluorescence analysis; assay type: cell-based
In short: (§8)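 U-87MG on coverslips, treated 24 h after plating with 50 μM compound for 48 h. Reference inhibitors: CPI-455 25 μM (KDM5), IOX-1 100 μM (KDM4), GSK-J4 10 μM (KDM6). PFA-fixed cells immunostained for H3K4me3, H3K9me3 or H3K27me3 with DAPI counterstain. Per-cell nuclear intensity quantified, ≥50 cells per condition; Mann–Whitney test vs DMSO.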

U-87 MG [17] = experiment: Inhibition of KDM4 in human U-87MG cells assessed as increase in H3K9me3 level after 48 hrs by immunofluorescence analysis; assay type: cell-based; in short: as §8
U-87 MG [18] = experiment: Inhibition of KDM6 in human U-87MG cells assessed as increase in H3K27me3 level after 48 hrs by immunofluorescence analysis; assay type: cell-based; in short: as §8
U-87 MG [19] = experiment: Cytotoxicity against human U-87MG cells assessed as doxorubicin sensitization after 24 hrs in presence of doxorubicin by MTT assay; assay type: functional, cell-based; settings: U-87MG ATCC; in short: as §3
U-87 MG [20] = experiment: Cytotoxicity against human U-87MG cells assessed as reduction in cell viability after 24 hrs in presence of doxorubicin by MTT assay; assay type: functional, cell-based; settings: U-87MG ATCC; in short: as §3
U-87 MG [21] = experiment: Synergistic cytotoxicity against human U-87MG cells assessed as reduction in cell viability at 20 uM after 24 hrs in presence of doxorubicin by MTT assay; assay type: functional, U-87MG ATCC; in short: as §3
U-87 MG [22] = experiment: Induction of apoptosis in human U87-MG cells assessed as increase in sub-G1 cells at 10 uM after 24 hrs by propidium iodide staining based flow cytometry analysis; assay type: functional, cell-based; settings: U-87MG ATCC; in short: as §4
U-87 MG [23] = experiment: Induction of apoptosis in human U87-MG cells assessed as increase in apoptotic cells at 10 uM after 24 hrs in presence of 0.5 uM doxorubicin by propidium iodide staining based flow cytometry analysis; assay type: functional, U-87MG ATCC; in short: as §4

Compound	Activity (U-87 MG [1])	Activity (MKN-45)	Activity (HT-29)	IC50 (OCI-AML-3)	IC50 [2]	IC50 (OCI-AML2)	IC50 (MV4-11)	IC50 (Kasumi 1)	IC50 (U-937)	IC50 (KARPAS-299)	Activity (U-87 MG [5])	CI (U-87 MG [6])	CI (U-87 MG [7])	CI (U-87 MG [8])	Activity (HeLa [11])	Activity (HEK-293T)	Activity (HEK293T [12])	Activity (HeLa [13])	Activity (U-87 MG [14])	Activity (HEK293T [15])	other results
COC(=O)c1cnc(SCCCc2ccccc2)[nH]c1=O	Active	Active	Active	–	–	–	–	–	–	–	–	–	–	–	–	–	–	–	–	–	–
O=C(O)c1c[nH]c(=S)[nH]c1=O	inactive	inactive	inactive	Not Active	Not Active	Not Active	Not Active	Not Active	Not Active	Not Active	inactive	1	1	1	–	–	–	–	–	–	IC50 (NB-4): Not Active; IC50 (HL-60): Not Active; Activity (U-87 MG [3]): inactive; Activity (U-87 MG [4]): Active
O=C(O)CCNc1cc(N2CCc3ccccc3CC2)nc(-c2ccccn2)n1	–	–	–	–	–	–	–	–	–	–	–	–	–	–	–	–	–	–	–	–	inhibition (Homo sapiens [9]): inactive; inhibition (Homo sapiens [10]): inactive
O=C(O)c1cnc(SCCc2ccccc2)[nH]c1=O	Active	Active	inactive	Not Active	Not Active	Not Active	Not Active	Not Active	Not Active	Not Active	Active	0.32	0.63	22.1	Active	Active	Active	Active	Active	inactive	inhibition (U-87 MG [16]): inactive; inhibition (U-87 MG [17]): inactive; inhibition (U-87 MG [18]): inactive; Activity (U-87 MG [3]; TDE = time-dependent effect): Tde; Activity (U-87 MG [19]): Dose-Dependent Effect; Activity (U-87 MG [20]): Dose-Dependent Effect; Activity (U-87 MG [21]): 75%; Activity (U-87 MG [22]): Active; Activity (U-87 MG [23]): 60%
O=C(O)c1cnc(SCCCc2ccccc2)[nH]c1=O	Active	Active	inactive	Not Active	Not Active	Not Active	Not Active	Not Active	Not Active	Not Active	Active	0.21	0.13	0.18	Active	Active	Active	Active	Active	inactive	inhibition (U-87 MG [16]): inactive; inhibition (U-87 MG [17]): inactive; inhibition (U-87 MG [18]): inactive; Activity (U-87 MG [3]; TDE = time-dependent effect): Tde; Activity (U-87 MG [19]): Dose-Dependent Effect; Activity (U-87 MG [20]): Dose-Dependent Effect; Activity (U-87 MG [21]): 75%; Activity (U-87 MG [22]): Active; Activity (U-87 MG [23]): 60%

From ChEMBL document CHEMBL5030566, “First-in-Class Inhibitors of the Ribosomal Oxygenase MINA53” (J Med Chem, 2021)
